An excerpt weighted towards active compounds, which were near 1.5% of everything screened.
PG9 binder – PG9 antibody binding by small molecule; TR-FRET gp120-PG9 antibody binding; inhibition, % at 6.7 µM; 0.43% of 360,000 active; AID 624416; in the data active = inhibition above about 8.5%
NR2E3 ag-1 – NR2E3 (human) agonism; Q9Y5X4; inhibition of corepressor binding, % at 4.78 µM; GST-NR2E3/biotin-RetCOR TR-FRET, 1536-well; 0.12% of 320,000 active; AID 2300;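 active = percent inhibition above the cutoff of mean plus 3 SD of all tested compounds, set per screening campaign, cut at about 20% in these data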;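 note: 0% = DMSO wells and 100% = biotin wells as full block of FRET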
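Material: NR2E3–RetCOR corepressor complex / Incubation: Compound–protein incubation for 5 h at 4 °C / Dosing: compound at 4.8 µM, single dose / Detection: time-resolved FRET / Benchmarks: high control biotin, low control 0.6% DMSO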
NR2E3 ag-2 – agonists of human NR2E3 nuclear receptor | Q9Y5X4 | CHO-S Gal4-NCOR/VP16-NR2E3 two-hybrid, luciferase | inhibition of corepressor binding, % at 3.98 µM | 0.35% of 360,000 active;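 active = inhibition above the mean of all tested compounds plus 3 SD, cut at about 70% in these data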;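 note: 0% = DMSO with NR2E3 transfected cells and 100% = cells lacking NR2E3 construct; higher means lower luciferase signal from less NR2E3 corepressor binding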
Rev-erbA mod – modulates human Rev-erb alpha binding to DNA. Rev-erbα–FITC-DNA binding, fluorescence polarization, 90 min. activity, % at 10 µM. 0.79% of 370,000 active. AID 1259318;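 active = activity above about 14%, limit read from the data; passing the limit was not always enough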;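 note: 0% = DMSO wells with 35 nM protein and 100% = DMSO wells with 750 nM protein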
Target sequence (P20393 whole entry, looked up): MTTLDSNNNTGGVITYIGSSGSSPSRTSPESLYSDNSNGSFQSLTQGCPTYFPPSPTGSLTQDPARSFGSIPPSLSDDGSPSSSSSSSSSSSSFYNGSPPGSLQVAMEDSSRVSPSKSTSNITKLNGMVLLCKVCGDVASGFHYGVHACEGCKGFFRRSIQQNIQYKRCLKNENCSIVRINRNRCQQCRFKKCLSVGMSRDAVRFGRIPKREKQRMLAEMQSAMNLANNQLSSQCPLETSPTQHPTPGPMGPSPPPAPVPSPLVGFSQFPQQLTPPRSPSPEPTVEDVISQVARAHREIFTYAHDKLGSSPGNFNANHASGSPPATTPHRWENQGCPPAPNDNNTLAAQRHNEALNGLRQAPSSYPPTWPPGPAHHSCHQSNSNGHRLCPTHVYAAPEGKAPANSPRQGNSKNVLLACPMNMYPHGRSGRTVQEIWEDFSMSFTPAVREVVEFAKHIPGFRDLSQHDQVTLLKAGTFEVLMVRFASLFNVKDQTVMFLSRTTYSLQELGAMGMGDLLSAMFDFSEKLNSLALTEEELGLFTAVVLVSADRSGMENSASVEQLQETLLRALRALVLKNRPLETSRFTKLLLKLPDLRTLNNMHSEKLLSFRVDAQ
NR2E3 ag confirm – NR2E3 agonism confirmed in two-hybrid assay; shares compounds with NR2E3 ag-2; CHO-S mammalian two-hybrid NR2E3-NCOR, luciferase luminescence; inhibition, % at 3.98 µM; 51% of 2,300 active;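 active = average inhibition above a cutoff equal to the mean inhibition of all tested compounds plus one SD, cut at about 70% in these data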;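 note: 0% = DMSO in NR2E3 cells and 100% = DMSO in cells lacking NR2E3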
GAL4-VP16 luc – reduces GAL4-VP16 reporter signal in NR2E3 counterscreen; shares compounds with NR2E3 ag-2; CHO-S GAL4-VP16 luciferase reporter, luminescence; inhibition, % at 3.98 µM; 29% of 2,300 active; AID 624379;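 active = mean inhibition above a cutoff equal to the average over all tested compounds plus one standard deviation, cut at about 70% in these data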;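 note: luciferase from a UAS reporter driven by GAL4-VP16 transactivation; 0% = DMSO with VP16-transfected cells and 100% = DMSO with cells lacking VP16; higher means less reporter light so more repression of VP16 activity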
An asterisk follows results filed as active; nt = not tested or not shown.

SMILES	PG9 binder	NR2E3 ag-1	NR2E3 ag-2	Rev-erbA mod	NR2E3 ag confirm	GAL4-VP16 luc
O=C(O)CNS(=O)(=O)c1ccc(Br)s1	-2	-3	-19	-3	nt	nt
CC(=O)c1ccc(OCc2cc(C(=O)N3CCC(c4ccncc4)CC3)no2)cc1	-3	-4	90*	-3	71*	74*
COc1cccc(NS(=O)(=O)c2ccc3c(c2)CCN3C(C)=O)c1	-1	-1	67	-7	62	59
COc1cc(C2C(C(=O)c3ccco3)=C(O)C(=O)N2CCc2ccccc2)ccc1O (stereo not given)	-1	1	-26	-2	nt	nt
O=C(CNc1cccc(S(=O)(=O)N2CCCC2)c1)Nc1ccc(C(F)(F)F)cc1	-1	4	60	7	64	47
CCCCn1c(=N)n(CC(O)COc2cccc(C)c2)c2ccccc21 (stereo not given)	1	-2	49	0	-9	30
CCNC(=S)N1CCN(c2ccccn2)CC1	-2	-2	-14	-5	nt	nt
Cn1nc(C(C)(C)C)cc1C(=O)NCc1ccc(N2CCCC2=O)cc1	0	2	92*	-4	96*	87*
O=C(CCCc1nc(-c2ccccc2Cl)no1)NC1CCCC1	1	-1	62	-9	60	56
Cc1cc(C(=O)COc2ccccc2C(N)=O)c(C)n1CC1CCCO1 (stereo not given)	1	1	69	0	90*	69
CCc1cc2c(=O)nc3n(c2s1)Cc1ccccc1/C3=C(/O)c1ccc(F)cc1	1	0	69	-1	-19	-4
Cc1ccc(-c2nc(CSCC(=O)NCC3CCCO3)c(C)o2)cc1 (stereo not given)	5	1	49	10	62	45
CCCCN1CC(=O)N2[C@H](C[C@@]3(C)c4ccccc4N(S(=O)(=O)c4ccccc4)[C@@H]23)C1=O	nt	nt	nt	2	nt	nt
CCc1ccc([C@@H]2CC=C(C(=O)O)[C@H](c3ccc(C(C)(C)C)cc3)N2S(=O)(=O)c2ccc(C)cc2)cc1	-2	nt	93*	-17	96*	62
COc1ccc(CC2C(=O)NC(C)C(=O)N(C)C3Cc4ccc(cc4)Oc4cc(ccc4O)CC(C(=O)NC(C)C(=O)NC(C)C(=O)N2C)N(C)C3=O)cc1 (stereo not given)	0	nt	103*	4	99*	96*
CC(OC(=O)/C=C/c1cccc(Cl)c1)C(=O)NC1CCCCC1C (stereo not given)	-1	-2	-22	4	nt	nt
S=c1nc(-c2ccccc2)[nH]c2ccccc12	3	17	27	5	nt	nt
Cc1cc(C(=O)COC(=O)c2ccccc2O)c(C)n1Cc1cccs1	-2	-2	91*	3	80*	71*
CC(=O)N1CCc2cc(S(=O)(=O)Nc3cccc(C(F)(F)F)c3)ccc21	-2	-1	65	0	63	38
CC(=O)N[C@@H](CCC(N)=O)C(=O)O	nt	nt	nt	2	nt	nt
CCc1cccc(C)c1NC(=S)NCCc1c(C)[nH]c2ccc(C)cc12	-1	1	-11	4	nt	nt
Cc1ccc2c(c1)nnn2C1CCN(S(=O)(=O)c2ccc(C(=O)N3C(C)CCCC3C)cc2)CC1 (stereo not given)	-3	-1	71*	-1	89*	71*
CSc1ccc(-c2nc(CSCC(=O)NCCCN3CCOCC3)c(C)o2)cc1	1	-1	46	4	nt	nt
COc1ccc(CNC(=O)CCCn2c(SCC#N)nc3cc4c(cc3c2=O)OCO4)cc1	0	2	22	-3	nt	nt
NC(=O)c1ccc(O)c2ncccc12	nt	nt	nt	0	nt	nt
SMILES	PG9 binder	NR2E3 ag-1	NR2E3 ag-2	Rev-erbA mod	NR2E3 ag confirm	GAL4-VP16 luc
COc1ccc(-n2nc(C(=O)NCC(=O)N3CCN(c4ccccc4F)CC3)c3ccccc3c2=O)cc1OC	1	2	0	-5	nt	nt
Clc1nc(Oc2ccccc2)nc(-c2cn(-c3ccccc3)c3ccccc23)n1	-3	-3	-11	-11	nt	nt
O=C1NC(=S)NC1=Cc1ccc(Cl)cc1Cl	-2	nt	7	2	nt	nt
Cc1cc(=O)n2nc(N3CCC(C(=O)N4CCN(c5ccccc5)CC4)CC3)sc2n1	-2	3	10	2	nt	nt
Cc1coc2cc3oc(=O)c(CCC(=O)NC4CC4)c(C)c3cc12	0	0	70*	-1	85*	54
COC(=O)[C@]12C[C@H](CC(=O)N3CCOCC3)C(=O)N(Cc3ccc(Cl)cc3Cl)C1=C[C@H](C1CCCC1)O[C@@H]2C	nt	nt	nt	10	nt	nt
